Assay results reported in ChEMBL document CHEMBL1155805 (J Med Chem, 2008).

What was measured:
[1] = species on record: Rattus norvegicus; assay: Ratio of Ki for adrenergic receptor alpha1 to Ki for 5HT1A receptor in CRL:CD(SD)BR-COBS rat brain
[2] = target: T1, 5-hydroxytryptamine receptor 1A (Rattus norvegicus, UniProt P19327); assay: Displacement of [3H]8-OH-DPAT from 5HT1A receptor in CRL:CD(SD)BR-COBS rat hippocampus; format: tissue-based
T1 sequence (P19327 whole entry): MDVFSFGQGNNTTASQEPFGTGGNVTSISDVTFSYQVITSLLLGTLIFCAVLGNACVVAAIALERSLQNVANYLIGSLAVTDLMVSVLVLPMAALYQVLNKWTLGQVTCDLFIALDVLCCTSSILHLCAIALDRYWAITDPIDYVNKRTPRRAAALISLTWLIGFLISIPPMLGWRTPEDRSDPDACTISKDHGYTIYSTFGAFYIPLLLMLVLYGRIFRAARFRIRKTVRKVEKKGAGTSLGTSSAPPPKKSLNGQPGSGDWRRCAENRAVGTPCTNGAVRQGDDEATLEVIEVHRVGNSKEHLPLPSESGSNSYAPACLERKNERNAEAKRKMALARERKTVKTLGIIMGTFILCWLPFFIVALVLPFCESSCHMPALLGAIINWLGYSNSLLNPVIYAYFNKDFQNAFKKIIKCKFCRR
Summary of the method: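 Rat hippocampus homogenized in 50 mM Tris·HCl pH 7.4, spun at 50000g, warmed 10 min at 37 °C, washed, then resuspended in 50 mM Tris·HCl pH 7.7 with 10 µM pargyline and 4 mM CaCl2. Incubation used 1 nM [3H]8-OH-DPAT for 30 min at 25 °C. Nonspecific binding was defined with 10 µM 5-HT. Separation was by filtration. Ki is the mean ± SD of three experiments.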

[3] = Displacement of [3H]prazosin from adrenergic receptor alpha1 in CRL:CD(SD)BR-COBS rat brain cortex
Summary of the method: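 Cortical membranes were washed (50000g, 10 min at 37 °C) and suspended in 50 mM Tris·HCl pH 7.7 with 10 µM pargyline and 0.1% ascorbic acid. Incubation used 0.2 nM [3H]prazosin for 30 min at 25 °C. Nonspecific binding was defined with 3 µM phentolamine. Filtration was used. Ki is the mean ± SD of three experiments.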

[4] = target: D(2) dopamine receptor (Rattus norvegicus, UniProt P61169); assay: Displacement of [3H]spiperone from dopamine D2 receptor in CRL:CD(SD)BR-COBS rat brain striatum
D(2) dopamine receptor, sequence (P61169 whole entry): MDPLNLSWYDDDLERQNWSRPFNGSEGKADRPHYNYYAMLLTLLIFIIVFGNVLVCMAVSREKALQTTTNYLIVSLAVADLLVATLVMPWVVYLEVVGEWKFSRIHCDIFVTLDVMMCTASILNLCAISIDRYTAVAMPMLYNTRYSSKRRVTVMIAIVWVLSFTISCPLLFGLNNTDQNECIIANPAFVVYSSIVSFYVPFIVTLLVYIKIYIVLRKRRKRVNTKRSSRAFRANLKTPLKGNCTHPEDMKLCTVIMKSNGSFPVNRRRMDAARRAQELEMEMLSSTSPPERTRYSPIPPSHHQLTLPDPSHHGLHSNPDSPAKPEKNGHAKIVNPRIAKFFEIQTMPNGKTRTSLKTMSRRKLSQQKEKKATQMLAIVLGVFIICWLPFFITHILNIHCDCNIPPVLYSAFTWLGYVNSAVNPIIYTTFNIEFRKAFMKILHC

[5] = target: D(1A) dopamine receptor (Rattus norvegicus, UniProt P18901); assay: Displacement of [3H]SCH23390 from dopamine D1 receptor in CRL:CD(SD)BR-COBS rat brain striatum
D(1A) dopamine receptor, sequence (P18901 whole entry): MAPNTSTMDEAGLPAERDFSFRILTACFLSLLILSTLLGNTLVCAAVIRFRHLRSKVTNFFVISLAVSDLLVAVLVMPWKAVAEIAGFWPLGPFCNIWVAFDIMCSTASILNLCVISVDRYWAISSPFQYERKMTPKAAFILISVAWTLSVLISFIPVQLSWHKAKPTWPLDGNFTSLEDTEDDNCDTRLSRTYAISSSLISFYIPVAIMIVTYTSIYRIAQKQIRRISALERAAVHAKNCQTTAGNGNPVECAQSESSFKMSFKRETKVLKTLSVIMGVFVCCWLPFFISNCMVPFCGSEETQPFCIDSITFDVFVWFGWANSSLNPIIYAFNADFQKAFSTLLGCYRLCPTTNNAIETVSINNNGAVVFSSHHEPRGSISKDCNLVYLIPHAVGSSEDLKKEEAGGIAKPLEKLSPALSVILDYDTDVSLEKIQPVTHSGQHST
Summary of the method: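 Striatal membranes were washed (50000g spins, 10 min at 37 °C), then held in 50 mM Tris·HCl pH 7.4 with 10 µM pargyline, 120 mM NaCl, 5 mM KCl, 2 mM CaCl2, 1 mM MgCl2 and 0.1% ascorbic acid. Incubation used 0.4 nM [3H]SCH23390 for 15 min at 25 °C. Nonspecific binding was defined with 10 µM (-)-cis-flupentixol. Filtration was used. Ki is the mean ± SD of three experiments.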

[6] = target: 5-hydroxytryptamine receptor 2A (Rattus norvegicus, UniProt P14842); assay: Displacement of [3H]ketanserin from 5HT2A receptor in CRL:CD(SD)BR-COBS rat brain cortex
5-hydroxytryptamine receptor 2A, sequence (P14842 whole entry): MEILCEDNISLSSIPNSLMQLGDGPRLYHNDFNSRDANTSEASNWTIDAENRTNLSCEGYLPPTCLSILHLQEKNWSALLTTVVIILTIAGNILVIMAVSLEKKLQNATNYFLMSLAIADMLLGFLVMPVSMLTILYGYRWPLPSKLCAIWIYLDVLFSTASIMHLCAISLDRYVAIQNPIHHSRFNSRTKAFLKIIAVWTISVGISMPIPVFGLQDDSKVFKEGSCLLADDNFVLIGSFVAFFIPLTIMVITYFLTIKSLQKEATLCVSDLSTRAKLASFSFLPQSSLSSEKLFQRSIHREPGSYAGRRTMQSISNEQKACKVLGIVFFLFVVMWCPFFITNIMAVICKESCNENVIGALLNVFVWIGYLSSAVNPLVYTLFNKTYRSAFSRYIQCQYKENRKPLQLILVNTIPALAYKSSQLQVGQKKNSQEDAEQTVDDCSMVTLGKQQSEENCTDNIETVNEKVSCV
Summary of the method: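 Cortex homogenate was washed, including 10 min at 37 °C, and resuspended in 50 mM Tris·HCl pH 7.7. Incubation used 0.35 nM [3H]ketanserin for 15 min at 37 °C. Nonspecific binding was defined with 1 µM methysergide. Filtration was used. Ki is the mean ± SD of three experiments.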

[7] = target: T2, 5-hydroxytryptamine receptor 1A (Rattus norvegicus) (UniProt P19327); assay: Agonist activity at 5HT1A receptor in CRL:CD(SD)BR-COBS rat hippocampus assessed as increase in [35S]GTPgammaS binding relative to 5-hydroxytryptamine; format: functional, tissue-based
T2 sequence (whole entry): T1 sequence (P19327 whole entry)
Summary of the method: (§1)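 Rat hippocampal membranes (200 µg protein/sample), washed in 50 mM Tris·HCl and resuspended in pH 7.7 Tris with 10 µM pargyline and 4 mM CaCl2. Graded drug concentrations were applied, with 20 min preincubation at 37 °C, then 45 min at 37 °C with 0.1 nM [35S]GTPγS. Nonspecific binding was set with 10 µM GTPγS, followed by GF/B filtration. EC50 and Emax (vs 5-HT) came from curve fitting. Mean ± SD, three experiments.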

[8] = target: T1, 5-hydroxytryptamine receptor 1A; assay: Agonist activity at 5HT1A receptor in CRL:CD(SD)BR-COBS rat hippocampus assessed as increase in [35S]GTPgammaS binding; format: functional, tissue-based
Summary of the method: as §1, with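 “filtration.” for “filtration. EC50 and Emax (vs 5-HT) came from curve fitting.”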

[9] = target: T1, 5-hydroxytryptamine receptor 1A; assay: Antagonist activity at 5HT1A receptor in CRL:CD(SD)BR-COBS rat hippocampus assessed as inhibition of 5-hydroxytryptamine-induced increase in [35S]GTPgammaS binding; format: functional, tissue-based
Summary of the method: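 Hippocampal membranes (rat, 200 µg protein/sample) were prepared as for 5-HT1A binding. Antagonists were tested at several concentrations with 10 µM 5-HT: 20 min preincubation at 37 °C, then 45 min at 37 °C with 0.1 nM [35S]GTPγS. Nonspecific binding was set with 10 µM GTPγS, followed by filtration. IC50 was fitted and converted to Ki by Cheng–Prusoff. Mean ± SD of three experiments.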

c1cnc(N2CCN(CCCSc3nc4ccccc4o3)CC2)nc1 showed a Ratio Ki [1] of 111, a Ki [2] of 14.9 nM and a Ki [3] of 1650 nM.

In the case of COc1ccccc1N1CCN(CCCCCCSc2nc3ccccc3s2)CC1, the Ratio Ki [1] is reported as 53, the Ki [2] is reported as 1.3 nM and the Ki [3] is reported as 46 nM.

COc1ccccc1N1CCN(CCCSc2nc3cc(Cl)ccc3s2)CC1 showed a Ratio Ki [1] of 22, a Ki [2] of 1 nM and a Ki [3] of 21.9 nM.

c1cnc(N2CCN(CCCSc3nc4ccccc4s3)CC2)nc1 gave a Ratio Ki [1] of 131, a Ki [4] of 532 nM and a Ki [2] of 2.5 nM. It also gave a Ki [3] of 328 nM, a Ki [5] greater than 10000 nM and a Ki [6] of 183 nM.

O=C1c2ccccc2S(=O)(=O)N1CCCCN1CCN(c2ncccn2)CC1 [IPSAPIRONE] gave a Ratio Ki [1] of 36 and a Ki [3] of 200 nM.

With CCC1=CC2C(=O)N(N)C(SCCCN3CCN(c4ncccn4)CC3)=NC2S1 (stereo unspecified) the Emax [7] was 38% and the EC50 [8] was 1210 nM.

NCCc1c[nH]c2ccc(O)cc12 showed an Emax [7] of 100%.

Compound O=[N+]([O-])c1ccccc1N1CCN(CCCSc2nc3ccccc3o2)CC1 has a Ratio Ki [1] of 9, a Ki [2] of 14.1 nM and a Ki [3] of 127 nM.

Compound COc1ccccc1N1CCN(CCCSc2nc3ccccc3o2)CC1 has a Ratio Ki [1] of 39, a Ki [2] of 0.55 nM and a Ki [3] of 21.5 nM.

O=[N+]([O-])c1ccccc1N1CCN(CCSc2nc3ccccc3o2)CC1 showed a Ratio Ki [1] of 5.87, a Ki [2] of 326 nM and a Ki [3] of 1920 nM.

With O=[N+]([O-])c1ccccc1N1CCN(CCSc2nc3ccccc3s2)CC1 the Ratio Ki [1] was greater than 5.87, the Ki [2] was 1700 nM and the Ki [3] was greater than 10000 nM.

COc1ccccc1N1CCN(CCSc2nc3ccccc3o2)CC1 gave a Ratio Ki [1] of 4.11, a Ki [2] of 67.2 nM and a Ki [3] of 276 nM.

COc1ccccc1N1CCN(CCCCSc2nc3ccccc3s2)CC1 gave a Ratio Ki [1] of 61, a Ki [4] of 58.3 nM and a Ki [2] of 0.27 nM. For the same compound, the Ki [3] was 16.6 nM, the Ki [5] was 2000 nM and the Ki [6] was 106 nM.

Work on COc1ccccc1N1CCN(CCCSc2nc3ccccc3s2)CC1 yielded a Ratio Ki [1] of 114, a Ki [4] of 25.8 nM and a Ki [2] of 0.29 nM. The Ki [3] was 33.2 nM, the Ki [5] was 1280 nM and the Ki [6] was 96.1 nM. It also gave a Ki [9] of 1.7 nM.

COc1ccccc1N1CCN(CCCCCCSc2nc3ccccc3o2)CC1 showed a Ratio Ki [1] of 101, a Ki [4] of 46.6 nM and a Ki [2] of 0.52 nM. For the same compound, the Ki [3] was 52.5 nM, the Ki [5] was 922 nM and the Ki [6] was 207 nM. For the same compound, the Ki [9] was 1.3 nM.

For COc1ccccc1N1CCN(CCSc2nc3ccccc3s2)CC1, the Ratio Ki [1] was 6.63, the Ki [2] was 31.2 nM and the Ki [3] was 207 nM.

COc1ccccc1N1CCN(CCSc2nc3ccccc3[nH]2)CC1 gave a Ratio Ki [1] of 7.25, a Ki [2] of 33.1 nM and a Ki [3] of 240 nM.

In the case of CCc1cc2c(=O)n(N)c(SCCCN3CCN(c4ccccc4OC)CC3)nc2s1, the Ki [9] is reported as 7.4 nM.

In the case of COc1ccccc1N1CCN(CCCSc2nc3ccccc3[nH]2)CC1, the Ratio Ki [1] is reported as 26, the Ki [2] is reported as 1 nM and the Ki [3] is reported as 25.9 nM.

With O=[N+]([O-])c1ccccc1N1CCN(CCCSc2nc3ccccc3s2)CC1 the Ratio Ki [1] was 26, the Ki [2] was 9.6 nM and the Ki [3] was 249 nM.

With c1ccc(N2CCN(CCCSc3nc4ccccc4s3)CC2)nc1 the Ratio Ki [1] was 100, the Ki [4] was 462 nM and the Ki [2] was 0.78 nM. The Emax [7] was 33%, the Ki [3] was 77.7 nM and the EC50 [8] was 204 nM. For the same compound, the Ki [5] was 5630 nM and the Ki [6] was 78.8 nM.

For O=[N+]([O-])c1ccccc1N1CCN(CCSc2nc3ccccc3[nH]2)CC1, the Ratio Ki [1] was 4.8, the Ki [2] was 95.2 nM and the Ki [3] was 457 nM.

COc1ccccc1N1CCN(CCCSc2nc3cc(Cl)ccc3o2)CC1 gave a Ratio Ki [1] of 53, a Ki [2] of 0.88 nM and a Ki [3] of 46.7 nM.

Work on COc1ccccc1N1CCN(CCCSc2nc3ccccc3n2C)CC1 yielded a Ratio Ki [1] of 74, a Ki [2] of 0.27 nM and a Ki [3] of 20 nM.

c1ccc(N2CCN(CCCSc3nc4ccccc4o3)CC2)nc1 showed a Ratio Ki [1] of 61, a Ki [4] of 429 nM and a Ki [2] of 1.6 nM. For the same compound, the Ki [3] was 98 nM, the Ki [5] was greater than 10000 nM and the Ki [6] was 174 nM.

With COc1ccccc1N1CCN(CCCCSc2nc3ccccc3o2)CC1 the Ratio Ki [1] was 830, the Ki [4] was 37.3 nM and the Ki [2] was 0.094 nM. For the same compound, the Ki [3] was 78 nM, the Ki [5] was 1600 nM and the Ki [6] was 298 nM. It also gave a Ki [9] of 6.6 nM.

For O=[N+]([O-])c1ccccc1N1CCN(CCCSc2nc3ccccc3[nH]2)CC1, the Ratio Ki [1] was 4.66, the Ki [2] was 16.6 nM and the Ki [3] was 77.4 nM.
